This note sets out measurements from ChEMBL document CHEMBL1123016, “Synthesis and biological activities of analogues of angiotensins II and III containing O-methyltyrosine and D-tryptophan” (J Med Chem, 1985).

Square brackets hold non-standard residues; d marks the D form. Peptide text beside a SMILES is read from it. Sar = CNCC(=O)O A value given as a limit tells only on which side of the number the result lay.

For assay [1], the species on record is Rattus norvegicus. Briefly: Compound was tested for antagonist activity in rat isolated uterus assay; pA2 is the negative logarithm of the concentration of antagonist that reduces the response to an ED50 dose of angiotensin II to the response to half the ED50 dose. In kind it is functional. As to conditions: read-out: pA2 (converted). The method in brief:
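Isolated uterus from diethylstilbestrol-primed female Sprague-Dawley rats (150-250 g), challenged every 12 min. Antagonist was given 2 min before an ED50 dose of ANG II. Where antagonism appeared non-competitive, each tissue received a single "pA2 dose" and the ANG II response was measured after 2 min (mean of four determinations). Otherwise values are mean ± SEM (number of animals).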

The species entered for assay [2] is Rattus norvegicus. Briefly: Compound was tested for agonist activity in rat isolated uterus assay. In kind it is functional. An outline of the steps:
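Uteri from diethylstilbestrol-primed female Sprague-Dawley rats (150-250 g). Peptides were stored lyophilized at -20 °C, with 1 mg/mL stock solutions made weekly and assay dilutions made daily. Tissue was challenged every 12 min. Agonist activity is expressed relative to ANG II = 100%, as mean ± SEM with the number of animals.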

Take `CC[C@H](C)[C@H](NC(=O)[C@H](Cc1ccc(OC)cc1)NC(=O)[C@@H](NC(=O)[C@H](CCCN=C(N)N)NC(=O)CNC)C(C)C)C(=O)N[C@@H](Cc1c[nH]cn1)C(=O)N1CCC[C@H]1C(=O)N[C@@H](Cc1ccccc1)C(=O)O`: the Kb in assay [1] is 7.94 nM. This compound also yielded an Activity in assay [2] of less than 0.1%.
For `CC[C@H](C)[C@H](NC(=O)[C@H](Cc1ccc(O)cc1)NC(=O)[C@@H](NC(=O)[C@@H](N)CCCN=C(N)N)C(C)C)C(=O)N[C@@H](Cc1c[nH]cn1)C(=O)N1CCC[C@H]1C(=O)N[C@@H](Cc1c[nH]c2ccccc12)C(=O)O`, in that order: 200 nM and less than 0.1%.
For `CC[C@H](C)[C@H](NC(=O)[C@@H]1CCCN1C(=O)[C@H](Cc1c[nH]cn1)NC(=O)[C@@H](NC(=O)[C@H](Cc1ccc(OC)cc1)NC(=O)[C@@H](NC(=O)[C@H](CCCN=C(N)N)NC(=O)CNC)C(C)C)[C@@H](C)CC)C(=O)O`, in that order: 63.1 nM and less than 0.1%.
Turning to `CC[C@H](C)[C@H](NC(=O)[C@H](Cc1ccc(OC)cc1)NC(=O)[C@@H](NC(=O)[C@@H](N)CCCN=C(N)N)C(C)C)C(=O)N[C@@H](Cc1c[nH]cn1)C(=O)N1CCC[C@H]1C(=O)N[C@@H](Cc1ccccc1)C(=O)O`, the Kb in assay [1] is greater than 1000 nM. Also, in assay [2], the Activity was less than 0.1%.
For `CC[C@H](C)[C@H](NC(=O)[C@H](Cc1ccc(OC)cc1)NC(=O)[C@@H](NC(=O)[C@H](CCCN=C(N)N)NC(=O)CNC)C(C)C)C(=O)N[C@@H](Cc1c[nH]cn1)C(=O)N1CCC[C@H]1C(=O)N[C@@H](Cc1c[nH]c2ccccc12)C(=O)O`, in that order: 79.4 nM and less than 0.1%.
For `CC[C@H](C)[C@H](NC(=O)[C@H](Cc1ccc(OC)cc1)NC(=O)[C@@H](NC(=O)[C@@H](N)CCCN=C(N)N)C(C)C)C(=O)N[C@@H](Cc1c[nH]cn1)C(=O)N1CCC[C@H]1C(=O)N[C@@H](Cc1c[nH]c2ccccc12)C(=O)O`, the Kb in assay [1] is greater than 1000 nM. The compound also gave an Activity in assay [2] of less than 0.1%.
For `CC[C@H](C)[C@H](NC(=O)[C@@H]1CCCN1C(=O)[C@H](Cc1c[nH]cn1)NC(=O)[C@@H](NC(=O)[C@H](Cc1ccc(OC)cc1)NC(=O)[C@@H](NC(=O)[C@@H](N)CCCN=C(N)N)C(C)C)[C@@H](C)CC)C(=O)O`, in that order: greater than 1000 nM and less than 0.1%.
For `CC[C@H](C)[C@H](NC(=O)[C@H](Cc1ccc(O)cc1)NC(=O)[C@@H](NC(=O)[C@H](CCCN=C(N)N)NC(=O)CNC)C(C)C)C(=O)N[C@@H](Cc1c[nH]cn1)C(=O)N1CCC[C@H]1C(=O)N[C@@H](Cc1c[nH]c2ccccc12)C(=O)O`, in that order: 20 nM and less than 0.1%.
`CC[C@H](C)[C@H](NC(=O)[C@@H]1CCCN1C(=O)[C@H](Cc1c[nH]cn1)NC(=O)[C@@H](NC(=O)[C@H](Cc1ccc(O)cc1)NC(=O)[C@@H](NC(=O)[C@H](CCCN=C(N)N)NC(=O)CNC)C(C)C)[C@@H](C)CC)C(=O)O`: in assay [1], the Kb is 2 nM. The compound also came in with an Activity in assay [2] of less than 0.1%.
For `CC[C@H](C)[C@H](NC(=O)[C@H](Cc1c[nH]c2ccccc12)NC(=O)[C@@H](NC(=O)[C@@H](N)CCCN=C(N)N)C(C)C)C(=O)N[C@@H](Cc1c[nH]cn1)C(=O)N1CCC[C@H]1C(=O)N[C@@H](Cc1ccccc1)C(=O)O` (H-RVWIHPF-OH), in that order: greater than 1000 nM and less than 0.1%.
Consider `CC[C@H](C)[C@H](NC(=O)[C@@H]1CCCN1C(=O)[C@H](Cc1c[nH]cn1)NC(=O)[C@@H](NC(=O)[C@H](Cc1c[nH]c2ccccc12)NC(=O)[C@@H](NC(=O)[C@@H](N)CCCN=C(N)N)C(C)C)[C@@H](C)CC)C(=O)O` (H-RVWIHPI-OH), for which, in assay [1], the Kb is greater than 1000 nM. Further, the Activity in assay [2] is less than 0.1%.
As for `CC[C@H](C)[C@H](NC(=O)[C@H](Cc1c[nH]c2ccccc12)NC(=O)[C@@H](NC(=O)[C@H](CCCN=C(N)N)NC(=O)CNC)C(C)C)C(=O)N[C@@H](Cc1c[nH]cn1)C(=O)N1CCC[C@H]1C(=O)N[C@@H](Cc1ccccc1)C(=O)O` (H-[Sar]RVWIHPF-OH), the Kb in assay [1] was greater than 1000 nM. The compound further had an Activity in assay [2] of less than 0.1%.
